In the library only some 1.6% were active in any assay of this set; here they are far more common.
TDP2 inh: TDP2 (human) inhibition, absorbance primary screen; AID 720702; inhibition, % at 12.8 µM; 370,000 tested, 0.34% active; recombinant TDP2, T5PNP hydrolysis, p-nitrophenol absorbance 415 nm; O95551;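 active = inhibition above the mean of all tested compounds plus 3 SD, set per campaign, cut at about 25% in these data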
Target sequence (O95551 whole entry, looked up): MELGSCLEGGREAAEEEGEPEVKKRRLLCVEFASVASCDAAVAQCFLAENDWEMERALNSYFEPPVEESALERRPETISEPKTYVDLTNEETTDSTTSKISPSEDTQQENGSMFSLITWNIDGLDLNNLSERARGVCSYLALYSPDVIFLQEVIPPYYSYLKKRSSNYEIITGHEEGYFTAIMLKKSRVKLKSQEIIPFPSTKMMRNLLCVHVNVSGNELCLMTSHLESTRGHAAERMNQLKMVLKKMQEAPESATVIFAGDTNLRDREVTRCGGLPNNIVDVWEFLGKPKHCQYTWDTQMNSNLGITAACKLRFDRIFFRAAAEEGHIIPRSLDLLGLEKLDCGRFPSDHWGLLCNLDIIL
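Incubation: 2 h at 37 °C; Test system: recombinant human TDP2; Quantity: enzyme 120 nM; Read-out basis: percent inhibition; Medium: 50 mM Tris-HCl pH 7.5 with Mg2+, KCl, DTT, BSA; Repeats: single replicate; Compound: 12.8 µM single point, 1% DMSO; Signal: epi absorbance; Reagent: 5 mM T5PNP chromogenic substrate; Benchmarks: no-enzyme high, DMSO-plus-enzyme low.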
UHRF1 MBD2 ctr: UHRF1 methyl-DNA binding inhibition; UHRF1 binding to methylated oligo, TR-FRET; inhibition, % at 4.4 µM; Q96T88; 370,000 tested, 0.75% active; in the data active = inhibition above about 21%;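 note: UHRF1 SRA domain binding a hemimethylated CpG hairpin DNA probe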
LEDGF integ inh: blocks HIV-1 LEDGF/p75-dependent DNA integration. TR-FRET IN-LEDGF/p75 DNA integration, Eu/Cy5. inhibition, % at 3.7 µM. 370,000 tested, 0.64% active;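 active = inhibition above the screen-wide mean plus 3 SD, cut at about 13% in these data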;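 note: signal is the Cy5 over europium emission ratio at 671 and 618 nm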
MBD2 DNA inh: inhibitors of human MBD2 binding to methylated oligonucleotide. 370,000 tested, 0.31% active. AID 686964. inhibition, % at 4.4 µM. TR-FRET. Q9UBB5; in the data active = inhibition above about 13%
Numbers stand for hits; . = inactive.

SMILES	TDP2 inh	UHRF1 MBD2 ctr	LEDGF integ inh	MBD2 DNA inh
CCOC(=O)c1sc2nc(-c3ccco3)c3c(c2c1N)CC(C)(C)OC3	.	.	42	.
CCN1CCN(C(c2ccc(OC)cc2)c2nnnn2Cc2ccc3c(c2)OCO3)CC1 (configuration not stated)	.	.	.	.
CCC1(C)Cc2ccccc2-c2nc(NCCCO)[nH]c(=O)c21 (configuration not stated)	.	.	.	.
Cc1ccc(Cc2c(-c3cccc(Br)c3)nc3ccc(Br)cn23)cc1	.	.	.	.
O=C(CC1C(=O)NCCN1Cc1c(F)cccc1Cl)NCCc1ccccn1 (configuration not stated)	.	26	.	.
COc1cccc(C2c3c(oc4ccccc4c3=O)C(=O)N2CCCN2CCOCC2)c1OC (configuration not stated)	.	50.4	.	.
CCN(CC)C(=O)CC[C@H]1CC[C@]2(CCCN(Cc3cccnc3)C2)O1	.	.	.	.
COc1ccc(-c2nc3cc([N+](=O)[O-])ccc3o2)cc1	.	21	.	.
Cc1cc(=O)n(C)c2ccccc12	.	.	.	.
Cc1cccc(N2NC(=O)/C(=C/c3ccc(-c4ccc(Cl)c(C(=O)O)c4)o3)C2=O)c1	.	31.4	.	.
COc1ccc(C)c(NC(=O)[C@@H]2CCCN2S(=O)(=O)c2cccc3cccnc23)c1	.	.	.	.
CCOC(=O)C1CCCN(c2c(C(=O)c3ccccc3)cnc3ccccc23)C1 (configuration not stated)	.	38	.	.
N#C/C(=C\c1ccncc1)c1nc2ccccc2c(=O)[nH]1	.	44.3	.	.
O=C1c2oc3ccccc3c(=O)c2C(c2cccc(O)c2)N1CCCN1CCOCC1 (configuration not stated)	.	.	.	.
COc1ccc(C(=O)Nc2ccc3c(c2)nc(CN2CCN(C(C)=O)CC2)n3C)cc1	.	.	.	.
O=C(C1CCN(c2ncnc3c2sc2cccc(F)c23)CC1)N1CCN(C(=O)C2CCCO2)CC1 (configuration not stated)	.	.	.	.
CC1CCN(c2ccc(C(=O)O)cc2NS(=O)(=O)c2ccccc2)CC1	.	.	.	.
COC(=O)c1ccc2nc(-c3ccc(F)cc3)c(Cc3ccccc3)n2c1	.	22.8	.	.
COc1ccc(NC(=O)CN2CCCCC2)c([N+](=O)[O-])c1	.	.	.	.
O=C(Nc1ccccc1)c1ccc[n+](Cc2ccc([N+](=O)[O-])cc2)c1	.	69	.	.
O=C(O)C1Nc2c(C(F)(F)F)ccc(Cl)c2C2C=CCC12 (configuration not stated)	.	.	.	.
COC(=O)C1=C(C)N(Cc2ccccc2C(F)(F)F)C(=NCC2CC2)NC1CCc1ccccc1 (configuration not stated)	.	.	.	.
NC(=O)C1CC(=O)N(c2ccc(OCc3c(Cl)cccc3Cl)cc2)C1 (configuration not stated)	.	23	.	.
CCCCCCOc1ccc(N2C(=O)CC(N3CCC(C(=O)OCC)CC3)C2=O)cc1 (configuration not stated)	.	43	.	.
COc1ccc(S[C@]2(C(=O)NC(C)C)CC(=O)N[C@@H]2c2ccc(OC)cc2)cc1	.	.	.	.
SMILES	TDP2 inh	UHRF1 MBD2 ctr	LEDGF integ inh	MBD2 DNA inh
CCOC(=O)COc1ccc(S(=O)(=O)N2CCN(c3ccc(OC)cc3)CC2)cc1	.	36.7	.	.
Cc1ccc(N=Cc2c(O)n(-c3nccs3)c(=O)c3ccccc23)cc1	.	.	.	.
CCOc1cc(C(=O)NC)cc(Br)c1OCc1ccccc1	.	48.4	.	.
CC1=C(C(=O)N(C)C)CC(CC(=O)NCCCN(C)C)C(=O)N1CCC1=CCCCC1 (configuration not stated)	.	21	.	.
C[C@@H]1CCCCO[C@H](CN(C)C(=O)CCC(F)(F)F)[C@H](C)CN([C@@H](C)CO)C(=O)c2cc(NS(=O)(=O)c3ccc(Cl)cc3)ccc2O1	.	.	.	.
CCOc1ccc(-n2c(SCC(=O)Nc3ccccc3-c3ccccc3)nnc2-c2cccs2)cc1	.	.	.	.
CCC1CCCCN1C(=S)NN=C(C)c1ccccn1 (configuration not stated)	.	.	.	.
Cc1ccc(Cc2c(-c3ccc(C)cc3)nc3ccc(Br)cn23)cc1	.	21.7	.	.
Clc1cccc(-c2nc3ccc(Cl)cn3c2Cc2ccccc2)c1	.	.	.	.
